Results taken from ChEMBL document CHEMBL1128681, “Studies on the monoamine oxidase (MAO)-catalyzed oxidation of phenyl-substituted 1-methyl-4-phenoxy-1,2,3,6-tetrahydropyridine derivatives: factors contributing to MAO-A and MAO-B selectivity” (J Med Chem, 1995).

Legend:
[1] = substrate: CN1CC=C(Oc2ccccc2-c2ccccc2)CC1; test: (§1) Michaelis-Menten constant for Monoamine oxidase A-catalyzed oxidation (KM).
How it was run: (§2)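 MAO-A at 0.16 μM final, raised to 0.32 μM for one slowly oxidized substrate. The MAO-A preparation was diluted with 3 volumes of phosphate buffer just before use, and its activity was re-checked bimonthly with kynuramine at 30 °C. Substrates at 100–2000 μM in 100 mM sodium phosphate pH 7.4; initial rates by spectrophotometry. kcat and KM from double-reciprocal plots; kcat/KM as their ratio.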

[2] = substrate: COc1cccc(OC2=CCN(C)CC2)c1; test: as §1; how it was run: as §2
[3] = substrate: COc1ccc(OC2=CCN(C)CC2)cc1; test: as §1; how it was run: as §2
[4] = substrate: Cc1ccccc1OC1=CCN(C)CC1; test: as §1; how it was run: as §2
[5] = substrate: CN1CC=C(Oc2cccc(Cl)c2)CC1; test: as §1; how it was run: as §2
[6] = substrate: CN1CC=C(Cc2ccccc2)CC1; test: as §1; how it was run: as §2
[7] = substrate: CN1CC=C(Oc2ccc(Cl)cc2)CC1; test: as §1; how it was run: as §2
[8] = substrate: CN1CC=C(Oc2cccc([N+](=O)[O-])c2)CC1; test: as §1; how it was run: as §2
[9] = substrate: CN1CC=C(Oc2ccc([N+](=O)[O-])cc2)CC1; test: as §1; how it was run: as §2
[10] = substrate: Cc1ccc(OC2=CCN(C)CC2)cc1; test: as §1; how it was run: as §2
[11] = substrate: CN1CC=C(Oc2ccccc2Cl)CC1; test: as §1; how it was run: as §2
[12] = substrate: COc1ccccc1OC1=CCN(C)CC1; test: as §1; how it was run: as §2
[13] = substrate: CN1CC=C(Oc2ccccc2[N+](=O)[O-])CC1; test: as §1; how it was run: as §2
[14] = substrate: CN1CC=C(Oc2cccc(-c3ccccc3)c2)CC1; test: as §1; how it was run: as §2
[15] = substrate: Cc1cccc(OC2=CCN(C)CC2)c1; test: as §1; how it was run: as §2
[16] = substrate: CN1CC=C(Oc2ccccc2-c2ccccc2)CC1; test: (§3) Michaelis-Menten constant for Monoamine oxidase B catalyzed oxidation (KM).; design: species or system Bos taurus
How it was run: (§4)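 MAO-B at 0.08 μM final; activity was calibrated with MPTP at 30 °C and the preparation was stored at –15 °C. Substrate range 100–2000 μM in 100 mM sodium phosphate pH 7.4, with spectrophotometric initial oxidation rates. KM and kcat derived from double-reciprocal plots, and kcat/KM calculated from them.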

[17] = substrate: COc1cccc(OC2=CCN(C)CC2)c1; test: as §3; design: species or system Bos taurus; how it was run: as §4
[18] = substrate: COc1ccc(OC2=CCN(C)CC2)cc1; test: as §3; design: species or system Bos taurus; how it was run: as §4
[19] = substrate: Cc1ccccc1OC1=CCN(C)CC1; test: as §3; design: species or system Bos taurus; how it was run: as §4
[20] = substrate: CN1CC=C(Oc2cccc(Cl)c2)CC1; test: as §3; design: species or system Bos taurus; how it was run: as §4
[21] = substrate: CN1CC=C(Cc2ccccc2)CC1; test: as §3; design: species or system Bos taurus; how it was run: as §4
[22] = substrate: CN1CC=C(Oc2ccc(Cl)cc2)CC1; test: as §3; design: species or system Bos taurus; how it was run: as §4
[23] = substrate: CN1CC=C(Oc2cccc([N+](=O)[O-])c2)CC1; test: as §3; design: species or system Bos taurus; how it was run: as §4
[24] = substrate: CN1CC=C(Oc2ccc([N+](=O)[O-])cc2)CC1; test: as §3; design: species or system Bos taurus; how it was run: as §4
[25] = substrate: Cc1ccc(OC2=CCN(C)CC2)cc1; test: as §3; design: species or system Bos taurus; how it was run: as §4
[26] = substrate: CN1CC=C(Oc2ccccc2Cl)CC1; test: as §3; design: species or system Bos taurus; how it was run: as §4
[27] = substrate: COc1ccccc1OC1=CCN(C)CC1; test: as §3; design: species or system Bos taurus; how it was run: as §4
[28] = substrate: CN1CC=C(Oc2ccccc2[N+](=O)[O-])CC1; test: as §3; design: species or system Bos taurus; how it was run: as §4
[29] = substrate: CN1CC=C(Oc2cccc(-c3ccccc3)c2)CC1; test: as §3; design: species or system Bos taurus; how it was run: as §4
[30] = substrate: Cc1cccc(OC2=CCN(C)CC2)c1; test: as §3; design: species or system Bos taurus; how it was run: as §4

B1: Amine oxidase [flavin-containing] A (Homo sapiens) (protein)
chain: MENQEKASIAGHMFDVVVIGGGISGLSAAKLLTEYGVSVLVLEARDRVGGRTYTIRNEHVDYVDVGGAYVGPTQNRILRLSKELGIETYKVNVSERLVQYVKGKTYPFRGAFPPVWNPIAYLDYNNLWRTIDNMGKEIPTDAPWEAQHADKWDKMTMKELIDKICWTKTARRFAYLFVNINVTSEPHEVSALWFLWYVKQCGGTTRIFSVTNGGQERKFVGGSGQVSERIMDLLGDQVKLNHPVTHVDQSSDNIIIETLNHEHYECKYVINAIPPTLTAKIHFRPELPAERNQLIQRLPMGAVIKCMMYYKEAFWKKKDYCGCMIIEDEDAPISITLDDTKPDGSLPAIMGFILARKADRLAKLHKEIRKKKICELYAKVLGSQEALHPVHYEEKNWCEEQYSGGCYTAYFPPGIMTQYGRVIRQPVGRIFFAGTETATKWSGYMEGAVEAGERAAREVLNGLGKVTEKDIWVQEPESKDVPAVEITHTFWERNLPSVSGLLKIIGFSTSVTALGFVLYKYKLLPRS
Km [1]: 426 µM | kcat [1]: 4.08 s⁻¹ | kcat/Km [1]: 9580 M⁻¹ s⁻¹ | Km [2]: 176 µM | kcat [2]: 8.2 s⁻¹ | kcat/Km [2]: 46600 M⁻¹ s⁻¹ | Km [3]: 47 µM | kcat [3]: 1.22 s⁻¹ | kcat/Km [3]: 25800 M⁻¹ s⁻¹ | Km [4]: 108 µM | kcat [4]: 4.5 s⁻¹ | kcat/Km [4]: 41700 M⁻¹ s⁻¹ | Km [5]: 82 µM | kcat [5]: 5.97 s⁻¹ | kcat/Km [5]: 72800 M⁻¹ s⁻¹ | Km [6]: 103 µM | kcat [6]: 0.467 s⁻¹ | kcat/Km [6]: 4600 M⁻¹ s⁻¹ | Km [7]: 63 µM | kcat [7]: 3.15 s⁻¹ | kcat/Km [7]: 50100 M⁻¹ s⁻¹ | Km [8]: 174 µM | kcat [8]: 4.95 s⁻¹ | kcat/Km [8]: 28500 M⁻¹ s⁻¹ | Km [9]: 169 µM | kcat [9]: 1.37 s⁻¹ | kcat/Km [9]: 8050 M⁻¹ s⁻¹ | Km [10]: 129 µM | kcat [10]: 1.3 s⁻¹ | kcat/Km [10]: 10000 M⁻¹ s⁻¹ | Km [11]: 83 µM | kcat [11]: 3.4 s⁻¹ | kcat/Km [11]: 41000 M⁻¹ s⁻¹ | Km [12]: 75 µM | kcat [12]: 0.95 s⁻¹ | kcat/Km [12]: 12700 M⁻¹ s⁻¹ | Km [13]: 306 µM | kcat [13]: 6.83 s⁻¹ | kcat/Km [13]: 22300 M⁻¹ s⁻¹ | Km [14]: 232 µM | kcat [14]: 21.5 s⁻¹ | kcat/Km [14]: 92800 M⁻¹ s⁻¹ | Km [15]: 212 µM | kcat [15]: 7.18 s⁻¹ | kcat/Km [15]: 33900 M⁻¹ s⁻¹

B2: Amine oxidase [flavin-containing] B (Bos taurus) (protein)
chain: MSSKCDVVVVGGGISGMAAAKLLHDSGLNVIVLEARDRVGGRTYTLRNQKVKYVDLGGSYVGPTQNHILRLSKELGLETYKVNEVERLIHHTKGKSYPFRGSFPSVWNPITYLDHNNLWRTMDDMGREIPSDAPWKAPLAEQWDLMTMKELLDKICWTESSKQLAILFVNLCVTAEIHEVSALWFLWYVKQCGGTTRIFSTSNGGQERKFVGGSGQVSERIMDLLGDRVKLERPVIHIDQTGENVLVETLNHELYEAKYVISAVPPVLGMKIHFNPPLPMMRNQLITRVPLGSVIKSIVYYKEPFWRNMDYCGSMIIEGEEAPVAYALDDTKPDGSYPAIIGFILAHKARKLARLTKEERLKKLCDLYAKVLGSQEALHPVHYEEKNWCEEQYSGGCYTSYFPPGIMTQYGRVLRQPVGRIYFAGTETATHWSGYMEGAVEAGERAAREILHAMGKIPEDEIWLPEPESVDVPAKPITTTFLQRHLPSVPGLLKLIGLTTIFSATALGFLAHKRGLLVRI
Km [16]: 691 µM | kcat [16]: 1.52 s⁻¹ | kcat/Km [16]: 2200 M⁻¹ s⁻¹ | Km [17]: 337 µM | kcat [17]: 4.05 s⁻¹ | kcat/Km [17]: 12000 M⁻¹ s⁻¹ | Km [18]: 474 µM | kcat [18]: 5.9 s⁻¹ | kcat/Km [18]: 12400 M⁻¹ s⁻¹ | Km [19]: 98 µM | kcat [19]: 2.92 s⁻¹ | kcat/Km [19]: 29700 M⁻¹ s⁻¹ | Km [20]: 308 µM | kcat [20]: 3.73 s⁻¹ | kcat/Km [20]: 12200 M⁻¹ s⁻¹ | Km [21]: 180 µM | kcat [21]: 10.7 s⁻¹ | kcat/Km [21]: 59700 M⁻¹ s⁻¹ | Km [22]: 254 µM | kcat [22]: 5.93 s⁻¹ | kcat/Km [22]: 23400 M⁻¹ s⁻¹ | Km [23]: 105 µM | kcat [23]: 2.47 s⁻¹ | kcat/Km [23]: 23500 M⁻¹ s⁻¹ | Km [24]: 443 µM | kcat [24]: 1.4 s⁻¹ | kcat/Km [24]: 3180 M⁻¹ s⁻¹ | Km [25]: 106 µM | kcat [25]: 3.57 s⁻¹ | kcat/Km [25]: 33600 M⁻¹ s⁻¹ | Km [26]: 220 µM | kcat [26]: 3.02 s⁻¹ | kcat/Km [26]: 13700 M⁻¹ s⁻¹ | Km [27]: 313 µM | kcat [27]: 5.7 s⁻¹ | kcat/Km [27]: 12400 M⁻¹ s⁻¹ | Km [28]: 86 µM | kcat [28]: 1.13 s⁻¹ | kcat/Km [28]: 13100 M⁻¹ s⁻¹ | Km [29]: 346 µM | kcat [29]: 3.67 s⁻¹ | kcat/Km [29]: 10600 M⁻¹ s⁻¹ | Km [30]: 116 µM | kcat [30]: 3.37 s⁻¹ | kcat/Km [30]: 29100 M⁻¹ s⁻¹
